In ChEMBL document CHEMBL1137343, “4-arylazo-3,5-diamino-1H-pyrazole CDK inhibitors: SAR study, crystal structure in complex with CDK2, selectivity, and cellular effects” (J Med Chem, 2006) one finds Activity data, which are given here for one molecule.

Common to all, as to format: functional, Homo sapiens
Assay [1] deals with HT-29. Briefly: Inhibition of CEA mRNA synthesis in HT29 cells measured as number of copies per 10^6 cells by RT PCR at 70 uM after 12 hrs. The procedure, abridged: (§1)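 HT-29 cells were treated 3, 6 or 12 h; total RNA extracted with TRI reagent. 3 µg RNA reverse-transcribed with random primers and M-MLV RT at 42 °C for 60 min. CEA transcripts quantified by TaqMan real-time PCR: 50 cycles of 95 °C 15 s and 65 °C 15 s. Absolute copies came from amplicon standards of 30 to 10^6 copies, expressed per 10^6 cells. Samples run in duplicate PCR; values average of four determinations ± SD.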

The test system of assay [2] is HT-29. Kind of assay: Cell cycle arrest in HT29 cells by accumulation at G0/G1 phase at 70 uM after 12 hrs. The procedure, abridged:
(§2)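 Subconfluent, asynchronous HT-29 cells were treated 3, 6 or 12 h, then pulsed with 10 µM BrdU for 30 min at 37 °C. Cells were fixed in ice-cold 70% ethanol, DNA denatured in 2 M HCl and neutralised with borate. Staining used FITC anti-BrdU, then propidium iodide (0.1 mg/mL) with RNase A. Analysis by flow cytometry with 488 nm laser.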

Assay [3] has as its system HT-29. Briefly: Inhibition of CEA mRNA synthesis in HT29 cells measured as number of copies per 10^6 cells by RT PCR at 70 uM after 6 hrs. The procedure, abridged: as §1
The subject of assay [4] is HT-29. Kind of assay: Cell cycle arrest in HT29 cells by accumulation at S phase at 70 uM after 6 hrs. The procedure, abridged: as §2
Assay [5] has as its system HT-29. Briefly: Inhibition of EpCAM mRNA synthesis in HT29 cells measured as number of copies per 10^6 cells by RT PCR at 70 uM after 3 hrs. The essentials: (§3)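 HT-29 cells (5 × 10⁶) treated for 3, 6 or 12 h; total RNA extracted with TRI reagent, 3 µg reverse transcribed with random primers and M-MLV RT (42 °C, 60 min). Absolute transcript copies quantified by TaqMan real-time PCR, 50 cycles, against diluted gene-specific amplicon standards (30–1 000 000 copies); duplicate PCR per sample; values are means of four determinations ± SD.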

Assay [6] relates to HT-29. Kind of assay: Cell cycle arrest in HT29 cells by accumulation at S phase at 70 uM after 12 hrs. The procedure, abridged:
as §2

Assay [7] has as its system HT-29. Kind of assay: Cell cycle arrest in HT29 cells by accumulation at G0/G1 phase at 70 uM after 6 hrs. The essentials: as §2
Assay [8] deals with HT-29. Kind of assay: Inhibition of CEA mRNA synthesis in HT29 cells measured as number of copies per 10^6 cells by RT PCR at 70 uM after 3 hrs. The essentials:
as §1

The subject of assay [9] is HT-29. Kind of assay: Inhibition of EpCAM mRNA synthesis in HT29 cells measured as number of copies per 10^6 cells by RT PCR at 70 uM after 6 hrs. The essentials:
as §3

Assay [10] has as its system HT-29. Kind of assay: Inhibition of GAPDH mRNA synthesis in HT29 cells measured as number of copies per 10^6 cells by RT PCR at 70 uM after 6 hrs. The procedure, abridged:
as §3

The subject of assay [11] is HT-29. Briefly: Cell cycle arrest in HT29 cells by accumulation at G0/G1 phase at 70 uM after 3 hrs. The essentials:
as §2

Assay [12] concerns HT-29. Briefly: Inhibition of GAPDH mRNA synthesis in HT29 cells measured as number of copies per 10^6 cells by RT PCR at 70 uM after 3 hrs. The essentials:
as §3

The test system of assay [13] is HT-29. Briefly: Inhibition of EpCAM mRNA synthesis in HT29 cells measured as number of copies per 10^6 cells by RT PCR at 70 uM after 12 hrs. The procedure, abridged: as §3
Assay [14] deals with HT-29. Kind of assay: Cell cycle arrest in HT29 cells by accumulation at S phase at 70 uM after 3 hrs. The procedure, abridged: as §2
The subject of assay [15] is HT-29. Kind of assay: Cell cycle arrest in HT29 cells by accumulation at G2/M phase at 70 uM after 12 hrs. The essentials: as §2
The test system of assay [16] is HT-29. Kind of assay: Cell cycle arrest in HT29 cells by accumulation at G2/M phase at 70 uM after 6 hrs. The procedure, abridged:
as §2

The subject of assay [17] is HT-29. Kind of assay: Cell cycle arrest in HT29 cells by accumulation at G2/M phase at 70 uM after 3 hrs. The procedure, abridged:
as §2

In assay [18] the test system is HT-29. Briefly: Inhibition of GAPDH mRNA synthesis in HT29 cells measured as number of copies per 10^6 cells by RT PCR at 70 uM after 12 hrs. The procedure, abridged:
as §3

As for `CC[C@H](CO)Nc1nc(NCc2ccccc2)c2ncn(C(C)C)c2n1` [SELICICLIB], the Activity with HT-29 [1] came out at 24350; with HT-29 [2] it was 64.5%; in the assay on HT-29 [3] it was 19150; in the assay with HT-29 [4] it was 0.1%; with HT-29 [5] it was 8258813; in the assay with HT-29 [6], 1.1%. Moreover, the Activity with HT-29 [7] is on record as 44%; with HT-29 [8], 30568; in the assay with HT-29 [9] it was 6151085; in the assay with HT-29 [10], 3146605; in the assay on HT-29 [11], 48%; with HT-29 [12], 3945095. Besides, the Activity worked out at 6863365 with HT-29 [13]; 1.1% in the assay on HT-29 [14]; 34.5% in the assay with HT-29 [15]; 55.9% with HT-29 [16]; 50.9% with HT-29 [17]; 3926015 in the assay on HT-29 [18].
